Measurements as given in ChEMBL document CHEMBL4689842, “EUbOPEN Chemogenomics Library wave 1” (2021).

System: HEK-293T
Assay: Multiplex assay against HEK293T;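 on Population Tubulin-Different-Phenotype (%): share of the cells with healthy nuclei that show this phenotype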
Format: toxicity, cell-based
Settings: human
Summary of the method: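 Cells were classed with CellPathfinder machine-learning gating, first as Hoechst high-intensity objects or normal cells, then (normal cells) as healthy, pyknosed or fragmented nuclei, and finally (pyknosed cells) as mitotic or apoptotic. Staining of live cells at seeding used Hoechst33342, BioTracker Green Microtubule Cytoskeleton Dye, MitoTracker Red and Annexin V Alexa Fluor 680, with imaging on a CQ1 microscope at 37°C and 5% CO2 after compound addition. Tubulin, mitochondrial-mass and membrane-permeability phenotypes are per cents of healthy-nucleus cells.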

[1] = 12 h, 1 µM, compound concentration 1 uM, replicate 1
[2] = 12 h, 1 µM, compound concentration 1 uM, replicate 2
[3] = 12 h, 10 µM, compound concentration 10 uM, replicate 1
[4] = 12 h, 10 µM, compound concentration 10 uM, replicate 2
[5] = 24 h, 1 µM, compound concentration 1 uM, replicate 1
[6] = 24 h, 1 µM, compound concentration 1 uM, replicate 2
[7] = 24 h, 10 µM, compound concentration 10 uM, replicate 1
[8] = 24 h, 10 µM, compound concentration 10 uM, replicate 2

COc1ccc(S(=O)(=O)N(CCO)c2ccccc2CN(C)C/C=C/c2ccc(Cl)cc2)cc1.O=P(O)(O)O
Population Apoptotic (%) [1]: 42% | Population Fragmented Nuclei (%) [1]: 11% | Population Healthy Nuclei (%) [1]: 28% | Population Hoechst High Intensity Objects (%) [1]: 16% | Population Membrane Permeable-Phenotype (%) [1]: 6% | Population Mitochondria Different-Phenotype (%) [1]: 79% | Population Mitotic Cells (%) [1]: 57% | Population Normal (%) [1]: 83% | Population Pyknosed Nuclei (%) [1]: 59% | Population Tubulin-Different-Phenotype (%) [1]: 87% | Total Cell Count [1]: 585 | Population Apoptotic (%) [2]: 35% | Population Fragmented Nuclei (%) [2]: 1% | Population Healthy Nuclei (%) [2]: 67% | Population Hoechst High Intensity Objects (%) [2]: 7% | Population Membrane Permeable-Phenotype (%) [2]: 3% | Population Mitochondria Different-Phenotype (%) [2]: 90% | Population Mitotic Cells (%) [2]: 64% | Population Normal (%) [2]: 92% | Population Pyknosed Nuclei (%) [2]: 30% | Population Tubulin-Different-Phenotype (%) [2]: 90% | Total Cell Count [2]: 929 | Population Apoptotic (%) [3]: 14% | Population Fragmented Nuclei (%) [3]: 11% | Population Healthy Nuclei (%) [3]: 67% | Population Hoechst High Intensity Objects (%) [3]: 8% | Population Membrane Permeable-Phenotype (%) [3]: 6% | Population Mitochondria Different-Phenotype (%) [3]: 9% | Population Mitotic Cells (%) [3]: 85% | Population Normal (%) [3]: 91% | Population Pyknosed Nuclei (%) [3]: 21% | Population Tubulin-Different-Phenotype (%) [3]: 25% | Total Cell Count [3]: 633 | Population Apoptotic (%) [4]: 13% | Population Fragmented Nuclei (%) [4]: 6% | Population Healthy Nuclei (%) [4]: 87% | Population Hoechst High Intensity Objects (%) [4]: 3% | Population Mitochondria Different-Phenotype (%) [4]: 21% | Population Mitotic Cells (%) [4]: 86% | Population Normal (%) [4]: 96% | Population Pyknosed Nuclei (%) [4]: 6% | Population Tubulin-Different-Phenotype (%) [4]: 36% | Total Cell Count [4]: 1412 | Population Apoptotic (%) [5]: 61% | Population Fragmented Nuclei (%) [5]: 13% | Population Healthy Nuclei (%) [5]: 25% | Population Hoechst High Intensity Objects (%) [5]: 18% | Population Membrane Permeable-Phenotype (%) [5]: 7% | Population Mitochondria Different-Phenotype (%) [5]: 81% | Population Mitotic Cells (%) [5]: 38% | Population Normal (%) [5]: 81% | Population Pyknosed Nuclei (%) [5]: 60% | Population Tubulin-Different-Phenotype (%) [5]: 85% | Total Cell Count [5]: 551 | Population Apoptotic (%) [6]: 43% | Population Fragmented Nuclei (%) [6]: 1% | Population Healthy Nuclei (%) [6]: 59% | Population Hoechst High Intensity Objects (%) [6]: 10% | Population Membrane Permeable-Phenotype (%) [6]: 2% | Population Mitochondria Different-Phenotype (%) [6]: 95% | Population Mitotic Cells (%) [6]: 56% | Population Normal (%) [6]: 89% | Population Pyknosed Nuclei (%) [6]: 38% | Population Tubulin-Different-Phenotype (%) [6]: 77% | Total Cell Count [6]: 913 | Population Apoptotic (%) [7]: 17% | Population Fragmented Nuclei (%) [7]: 8% | Population Healthy Nuclei (%) [7]: 80% | Population Hoechst High Intensity Objects (%) [7]: 6% | Population Membrane Permeable-Phenotype (%) [7]: 10% | Population Mitochondria Different-Phenotype (%) [7]: 8% | Population Mitotic Cells (%) [7]: 82% | Population Normal (%) [7]: 93% | Population Pyknosed Nuclei (%) [7]: 11% | Population Tubulin-Different-Phenotype (%) [7]: 31% | Total Cell Count [7]: 745 | Population Apoptotic (%) [8]: 5% | Population Fragmented Nuclei (%) [8]: 15% | Population Hoechst High Intensity Objects (%) [8]: 2% | Population Mitotic Cells (%) [8]: 94% | Population Normal (%) [8]: 97% | Population Pyknosed Nuclei (%) [8]: 4% | Population Tubulin-Different-Phenotype (%) [8]: 37% | Total Cell Count [8]: 2203
